Experimental data taken from paper PMC4818746 (Annals of Clinical and Translational Neurology, 2016).
Values belong to the compound of their own block, whether it stands above or below them.

Legend:
[1] = molecular target: T1, LRRK2-G2019S (Homo sapiens, UniProt Q5S007, G2019S); test: Filter-binding kinase assay, G2019S activity on PEPrx3; assay type: biochemical
Procedure, shortened: (§1)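 Recombinant LRRK2 G2019S (0.8 μg) with 5 μg synthetic peptide substrate, 10 μCi [γ32P]ATP and 1X kinase buffer in 40 μL, incubated at 30°C for 20 min. 10 μL of reaction spotted onto P81 phosphocellulose disks, washed twice in 75 mmol/L phosphoric acid, then counted by liquid scintillation. Reported as mean CPM ± SEM (n = 4) of phosphorylated peptide.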

[2] = molecular target: T1, LRRK2-G2019S; test: Filter-binding kinase assay, G2019S activity on LRRKtide; assay type: biochemical
Procedure, shortened: as §1

[3] = molecular target: T1, LRRK2-G2019S; test: Radiometric kinase assay, LRRK2-G2019S activity on MBP; assay type: biochemical; settings: for inhibition of p-MBP (in words): screen of 84 antioxidants, 2 μmol/L; for reduction of p-MBP: G2019S on MBP, 2 μmol/L antioxidant, relative to vehicle control
[4] = cited from earlier work
[5] = tested on: dopaminergic neurons; settings: mouse; cited from earlier work
[6] = tested on: LRRK2 G2019S‐expressing transgenic flies; test: Number of TH+ DA neurons in G2019S fly brains; assay type: in vivo, Drosophila; settings: 10 μmol/L in diet; for increase in number of neurons in PPM3: 60 days posteclosion
Procedure, shortened: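 G2019S transgenic flies (ddc-GAL4 driver) fed cornmeal food containing test compound at 10 μmol/L (DMSO) or plain food, at 25°C. Whole-mount adult brains dissected 60 days after eclosion and immunostained with rabbit anti-TH (1:200). DA neurons scored per cluster, including PPM3, by confocal microscopy. Given as mean count per cluster (n = 4; cohort of 20).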

[7] = tested on: ddc‐GAL4‐hLRRK2 G2019S flies; test: Oxidative state assays; assay type: in vivo, Drosophila; settings: 10 μmol/L in food, relative fluorescence, control 31,756 ± 4142
[8] = tested on: LRRK2 G2019S‐expressing transgenic flies; test: Climbing assay; assay type: in vivo, Drosophila; settings: 10 μmol/L in diet
[9] = molecular target: LRRK2-WT (Homo sapiens, UniProt Q5S007); test: Radiometric kinase assay, LRRK2-WT activity on MBP; assay type: biochemical; settings: IC50 against LRRK2-WT, MBP substrate
[10] = tested on: LRRK2 G2019S‐expressing transgenic flies; test: Lifespan / survival of G2019S flies; assay type: in vivo, Drosophila; settings: nonsignificant
Procedure, shortened: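 ddc-GAL4-hLRRK2 G2019S flies raised at 25°C on cornmeal food, replaced every 2 days, either plain or with test compound in DMSO added at 10 μmol/L. Read-out is the percentage of surviving flies; n = 4 cohorts of 60.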

T1 sequence (Q5S007 whole entry G2019S): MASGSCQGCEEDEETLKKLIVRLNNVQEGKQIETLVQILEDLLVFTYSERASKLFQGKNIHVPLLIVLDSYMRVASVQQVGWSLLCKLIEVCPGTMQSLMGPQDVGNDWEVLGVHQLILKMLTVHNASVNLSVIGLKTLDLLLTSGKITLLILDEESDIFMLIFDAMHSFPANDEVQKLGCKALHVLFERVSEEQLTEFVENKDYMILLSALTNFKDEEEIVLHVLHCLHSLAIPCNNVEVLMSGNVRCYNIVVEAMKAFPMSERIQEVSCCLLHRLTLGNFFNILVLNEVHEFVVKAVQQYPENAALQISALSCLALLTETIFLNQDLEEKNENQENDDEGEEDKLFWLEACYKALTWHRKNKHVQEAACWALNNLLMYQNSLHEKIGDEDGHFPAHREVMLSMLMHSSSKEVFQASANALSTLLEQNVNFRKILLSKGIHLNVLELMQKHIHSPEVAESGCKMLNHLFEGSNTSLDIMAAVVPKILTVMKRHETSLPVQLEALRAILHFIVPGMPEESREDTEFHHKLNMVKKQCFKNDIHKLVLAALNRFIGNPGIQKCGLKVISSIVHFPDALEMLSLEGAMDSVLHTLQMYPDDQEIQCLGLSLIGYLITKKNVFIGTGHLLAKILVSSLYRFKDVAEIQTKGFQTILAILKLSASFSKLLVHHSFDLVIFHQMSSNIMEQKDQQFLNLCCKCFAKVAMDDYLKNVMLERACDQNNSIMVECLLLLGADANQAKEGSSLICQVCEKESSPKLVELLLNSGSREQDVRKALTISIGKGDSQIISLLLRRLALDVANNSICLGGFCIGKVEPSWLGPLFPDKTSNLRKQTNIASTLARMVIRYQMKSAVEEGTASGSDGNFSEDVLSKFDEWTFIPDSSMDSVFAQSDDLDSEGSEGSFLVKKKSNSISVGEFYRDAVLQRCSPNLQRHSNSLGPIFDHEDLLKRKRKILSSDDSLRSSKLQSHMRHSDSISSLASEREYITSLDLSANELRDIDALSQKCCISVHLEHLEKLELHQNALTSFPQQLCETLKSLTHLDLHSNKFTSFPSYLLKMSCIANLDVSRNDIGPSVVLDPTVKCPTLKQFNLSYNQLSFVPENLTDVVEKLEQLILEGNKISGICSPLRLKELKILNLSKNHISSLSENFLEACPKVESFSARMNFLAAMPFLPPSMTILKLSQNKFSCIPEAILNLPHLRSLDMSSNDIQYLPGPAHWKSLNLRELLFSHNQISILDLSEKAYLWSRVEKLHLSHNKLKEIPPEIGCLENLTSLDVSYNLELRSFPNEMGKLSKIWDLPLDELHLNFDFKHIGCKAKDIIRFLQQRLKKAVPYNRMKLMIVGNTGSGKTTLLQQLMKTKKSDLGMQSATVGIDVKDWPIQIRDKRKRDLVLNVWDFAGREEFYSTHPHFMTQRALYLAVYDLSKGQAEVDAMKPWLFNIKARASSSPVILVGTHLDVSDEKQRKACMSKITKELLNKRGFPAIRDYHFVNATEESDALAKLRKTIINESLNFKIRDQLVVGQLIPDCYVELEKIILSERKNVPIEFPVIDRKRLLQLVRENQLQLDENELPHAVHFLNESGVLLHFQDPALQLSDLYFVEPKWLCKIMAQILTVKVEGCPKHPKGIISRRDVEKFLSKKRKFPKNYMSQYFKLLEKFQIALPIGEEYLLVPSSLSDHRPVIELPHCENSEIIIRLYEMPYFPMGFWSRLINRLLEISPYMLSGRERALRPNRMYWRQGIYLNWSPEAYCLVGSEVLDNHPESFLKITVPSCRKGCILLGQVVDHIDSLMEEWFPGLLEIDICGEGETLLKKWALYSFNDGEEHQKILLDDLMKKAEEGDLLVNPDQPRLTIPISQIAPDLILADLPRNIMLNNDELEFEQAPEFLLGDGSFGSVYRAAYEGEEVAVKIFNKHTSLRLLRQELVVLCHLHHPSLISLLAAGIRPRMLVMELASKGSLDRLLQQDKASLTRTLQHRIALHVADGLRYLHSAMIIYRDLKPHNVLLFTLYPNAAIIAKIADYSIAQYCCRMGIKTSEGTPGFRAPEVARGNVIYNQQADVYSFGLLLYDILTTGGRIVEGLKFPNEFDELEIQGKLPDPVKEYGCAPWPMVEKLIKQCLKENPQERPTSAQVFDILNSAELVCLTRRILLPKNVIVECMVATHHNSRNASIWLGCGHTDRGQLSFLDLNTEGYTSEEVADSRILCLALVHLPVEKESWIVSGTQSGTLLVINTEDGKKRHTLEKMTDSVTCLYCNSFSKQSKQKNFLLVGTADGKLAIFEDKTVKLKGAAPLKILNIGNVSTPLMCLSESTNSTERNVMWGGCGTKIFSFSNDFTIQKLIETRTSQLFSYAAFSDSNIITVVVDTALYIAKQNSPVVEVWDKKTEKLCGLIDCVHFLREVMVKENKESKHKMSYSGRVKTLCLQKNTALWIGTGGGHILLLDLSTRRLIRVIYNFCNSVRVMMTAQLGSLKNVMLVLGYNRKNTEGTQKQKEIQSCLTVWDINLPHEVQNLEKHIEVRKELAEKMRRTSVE
Chain of LRRK2-WT (Q5S007 whole entry): as the sequence (Q5S007 whole entry G2019S) above, with S2019G counted along it

SMILES: Cc1cc2c(C(C)C)c(O)c(O)c(C=O)c2c(O)c1-c1c(C)cc2c(C(C)C)c(O)c(O)c(C=O)c2c1O [Gossypol]
- kinase activity toward PEPrx3 (in words) [1]: most significantly reduced
- kinase activity toward LRRKtide (in words) [2]: most significantly reduced

SMILES: CC1=C(/C=C/C(C)=C/C=C/C(C)=C/C=C/C=C(C)/C=C/C=C(C)/C=C/C2=C(C)CCCC2(C)C)C(C)(C)CCC1 [β-carotene]
- inhibition of p-MBP (in words) [3]: Weak or noninhibitory

SMILES: Cc1c(O)cc2c(c1C)O[C@](C)(CCC[C@H](C)CCC[C@H](C)CCCC(C)C)CC2 [γ‐Tocopherol]
- reduction of p-MBP [3]: ~ 90%

SMILES: O=c1ccc2cc(O)c(O)cc2o1 [Esculetin]
- crossing of the blood–brain barrier [4]: readily cross the blood–brain barrier
- kinase activity toward PEPrx3 (in words) [1]: most significantly reduced
- protection of dopaminergic neurons against MPP+ [5]: protect dopaminergic neurons against MPP+
- increase in number of neurons in PPM3 [6]: up to 55%
- level of H2O2 in brain lysates [7]: 20,220 ± 1909
- kinase activity toward LRRKtide (in words) [2]: most significantly reduced

SMILES: O=C(/C=C/c1ccc(O)c(O)c1)O[C@H](Cc1ccc(O)c(O)c1)C(=O)O [Rosmarinic acid]
- kinase activity toward PEPrx3 (in words) [1]: most significantly reduced
- kinase activity toward LRRKtide (in words) [2]: most significantly reduced

SMILES: CN[C@@H]1C[C@H]2O[C@@](C)([C@@H]1OC)n1c3ccccc3c3c4c(c5c6ccccc6n2c5c31)C(=O)NC4 [Staurosporine]
- LRRK2 kinase activity (in words) ([3]; 10^−3 and 10^−1 μmol/L staurosporine, Fig. 1C): reduced kinase activity

SMILES: N[C@@H](CCC(=O)N[C@@H](CS)C(=O)NCC(=O)O)C(=O)O [Glutathione]
- inhibition of p-MBP (in words) [3]: Weak or noninhibitory

SMILES: CC1=CC(=O)C(C(C)C)=CC1=O [Thymoquinone]
- crossing of the blood–brain barrier [4]: readily cross the blood–brain barrier
- kinase activity toward PEPrx3 (in words) [1]: most significantly reduced
- protection of dopaminergic neurons against MPP+ [5]: protect dopaminergic neurons against MPP+
- increase in number of neurons in PPM3 [6]: up to 55%
- increase in climbing scores [8]: ≤ 17%
- level of H2O2 in brain lysates [7]: 18,445 ± 1229
- IC50 ([3]; IC50 against LRRK2-G2019S, MBP substrate): 125 nM
- kinase activity toward LRRKtide (in words) [2]: most significantly reduced
- IC50 [9]: 673 nM

SMILES: CC(C)(Sc1cc(C(C)(C)C)c(O)c(C(C)(C)C)c1)Sc1cc(C(C)(C)C)c(O)c(C(C)(C)C)c1 [Probucol]
- decrease in lifespan [10]: 11%
- viability of TH+ neurons (in words) [6]: did not improve
- inhibition of p-MBP (in words) [3]: Weak or noninhibitory

Now from value to compound, other results behind:

- kinase activity toward PEPrx3 (in words) [1]: most significantly reduced
- kinase activity toward LRRKtide (in words) [2]: most significantly reduced
SMILES: O=c1cc(-c2ccccc2)oc2cc(O)c(O)c(O)c12 [Baicalein]

- reduction of p-MBP [3]: ~ 90%
SMILES: COc1cc(/C=C/C(=O)CC(=O)/C=C/c2ccc(O)c(OC)c2)ccc1O [Curcumin]

- reduction of p-MBP [3]: ~ 90%
SMILES: CCCCCCCCOC(=O)/C=C/c1ccc(O)c(O)c1 [n-Octyl caffeate]

- kinase activity toward PEPrx3 (in words) [1]: most significantly reduced
- kinase activity toward LRRKtide (in words) [2]: most significantly reduced
SMILES: Oc1cc(O)cc(/C=C/c2ccc(O)c(O)c2)c1 [Piceatannol]
- increase in number of neurons in PPM3 [6]: up to 55%
- increase in climbing scores [8]: up to 22%
- level of H2O2 in brain lysates [7]: 20,061 ± 2910
